Reference: ChEMBL document CHEMBL2021916, “Aflaquinolones A-G: secondary metabolites from marine and fungicolous isolates of Aspergillus spp” (J Nat Prod, 2012)

Assays:
HL-60 = assay: Cytotoxicity against human HL60 cells after 48 hrs by EZ-CyTox enhanced cell viability assay; type: functional, cell-based; conditions: HL-60, 48 h
Outline: (§1)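 Seeding densities: K562 3 × 10⁴, B16F10 3 × 10³, HL-60 1 × 10⁵, MDA-MB-231 5 × 10³ and Hep3B 5 × 10³ cells per well. Cells were exposed for 48 h to test compounds supplied as DMSO solutions. Viability was read with the EZ-CyTox enhanced cell viability kit as absorbance at 450 nm.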

MDA-MB-231 = assay: Cytotoxicity against human MDA-MB-231 cells after 48 hrs by EZ-CyTox enhanced cell viability assay; type: functional, cell-based; conditions: MDA-MB-231, 48 h; outline: as §1
B16-F10 = assay: Cytotoxicity against mouse B16F10 cells after 48 hrs by EZ-CyTox enhanced cell viability assay; type: functional, cell-based; conditions: B16-F10, 48 h; outline: as §1
K562 = assay: Cytotoxicity against human K562 cells after 48 hrs by EZ-CyTox enhanced cell viability assay; type: functional, cell-based; conditions: K562, 48 h; outline: as §1
[1] = Cytotoxicity against human Hep3B cells after 48 hrs by EZ-CyTox enhanced cell viability assay; type: functional, cell-based, Hep 3B2; outline: as §1

Measured: IC50

O=C1Nc2ccccc2[C@@](O)(c2ccccc2)[C@H]1O [AFLAQUINOLONE G]
> 80 µM: HL-60 | MDA-MB-231 | B16-F10 | K562 | [1]

CO[C@@H]1C(=O)Nc2ccc(/C=C/[C@]3(C)CCC(=O)[C@@H](C)C3)c(O)c2[C@@]1(O)c1ccccc1 [AFLAQUINOLONE A]
> 80 µM: HL-60 | MDA-MB-231 | B16-F10 | K562 | [1]

CO[C@@H]1C(=O)Nc2ccc(/C=C/[C@@]3(C)CCC(=O)[C@H](C)C3)c(O)c2[C@@]1(O)c1ccccc1 [AFLAQUINOLONE C]
> 80 µM: HL-60 | MDA-MB-231 | B16-F10 | K562 | [1]

CO[C@@H]1C(=O)Nc2cccc(O)c2[C@@]1(O)c1ccccc1 [AFLAQUINOLONE E]
> 80 µM: HL-60 | MDA-MB-231 | B16-F10 | K562 | [1]

O=C1Nc2ccccc2[C@@](O)(c2ccccc2)[C@@H]1O [AFLAQUINOLONE F]
> 80 µM: HL-60 | MDA-MB-231 | B16-F10 | K562 | [1]

CO[C@@H]1C(=O)Nc2ccc(/C=C/[C@]3(C)CC[C@@H](O)[C@@H](C)C3)c(O)c2[C@@]1(O)c1ccccc1 [AFLAQUINOLONE B]
> 80 µM: HL-60 | MDA-MB-231 | B16-F10 | K562 | [1]
